Assay outcomes: PubChem BioAssay, several laboratories
CYP2C19 activ – activators of human cytochrome P450 2C19. P33261. recombinant CYP2C19, luciferin-H EGE luminescence; hits give high values; 0 = fully inhibited enzyme, 1 = untreated enzyme. activation factor at 5 µM. 96,000 tested, under 10 active. AID 1025;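 active means activation factor of at least 2 at 5 µM in the primary screen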;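 further: 0 = wells with 2.5 mM tranylcypromine and 1 = vehicle-only wells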
Target sequence (P33261 whole entry, looked up): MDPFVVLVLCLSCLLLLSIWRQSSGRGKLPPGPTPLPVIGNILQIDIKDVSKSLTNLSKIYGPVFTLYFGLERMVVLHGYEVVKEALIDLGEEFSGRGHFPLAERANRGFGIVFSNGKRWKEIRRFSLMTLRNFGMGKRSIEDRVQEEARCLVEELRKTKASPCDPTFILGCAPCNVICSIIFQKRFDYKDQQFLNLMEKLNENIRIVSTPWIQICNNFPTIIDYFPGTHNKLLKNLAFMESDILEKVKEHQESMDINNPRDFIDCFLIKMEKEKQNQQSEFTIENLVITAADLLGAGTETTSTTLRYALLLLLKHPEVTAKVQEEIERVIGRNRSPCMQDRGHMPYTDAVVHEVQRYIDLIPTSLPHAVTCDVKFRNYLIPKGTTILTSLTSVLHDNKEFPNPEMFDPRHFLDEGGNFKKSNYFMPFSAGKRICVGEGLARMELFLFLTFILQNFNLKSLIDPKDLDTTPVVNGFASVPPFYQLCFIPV
CYP2C9 inh – blocks human cytochrome P450 2C9 | CYP2C9 Supersomes, luciferin-H conversion, luminescence | inhibition, % at 5 µM | 96,000 compounds, 20% hits | AID 777;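 active means blocking of liver enzyme CYP2C9 beyond about 50% at 5 µM, limit read from the data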
Rev-RRE block – HIV Rev-RRE protein-RNA interaction inhibition; P05866; Rev peptide-RRE RNA binding, FRET; inhibition, % at 8 µM; 97,000 compounds, 0.79% hits;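 active means inhibition above the screen-wide mean plus 3 SD, cut at about 35% in these data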;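 further: 0% = median DMSO wells and 100% = median Neomycin B control wells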
Target sequence (P05866 whole entry, looked up): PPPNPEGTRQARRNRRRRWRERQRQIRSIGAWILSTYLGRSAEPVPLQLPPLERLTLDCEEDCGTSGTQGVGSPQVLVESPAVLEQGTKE
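Assay system: Rev peptide and RRE RNA, both fluorescently labelled; times: 5 min preincubation and 15 min binding, 25 °C; detection: FRET, ex 480 nm, em 540 and 671 nm; read-out basis: % inhibition from 671/540 nm acceptor-to-donor ratio, scaled between controls; benchmarks: DMSO low control, neomycin B high control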
Cav3 T inh – blocks human Cav3.2 T-type calcium channel; O95180; Cav3.2-expressing cells, Fluo-4 calcium fluorescence FDSS; hits give low values; B-score at 10 µM; 100,000 compounds, 4% hits; AID 449739;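 active means single-dose well whose peak fluorescence ratio is a statistical outlier from its plate by either plate-standardised score or position-corrected B-score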
CYP2C19 inhib – inhibitors of human CYP2C19. CYP2C19 Supersomes, luciferin-H EGE luminescence, 30 min. inhibition, % at 5 µM. P33261. 96,000 compounds, 21% hits;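 active means CYP2C19 inhibition above a set limit at 5 µM in the primary screen, cut at about 50% in these data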;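 further: plate controls were negative control wells for no effect and 2.5 mM tranylcypromine positive control for full effect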
CYP2C9 act – increases human cytochrome P450 2C9 activity. recombinant CYP2C9, luciferin-H conversion, luminescence; hits give high values; factor 1 = untreated enzyme, 0 = blocked. activation factor at 5 µM. 96,000 compounds, 1.4% hits. AID 1024;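 active means activation factor of 2 or more for CYP2C9 at a 5 µM dose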;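 further: 0 = sulfaphenazole-blocked wells and 1 = vehicle-only wells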
Starred values were filed as active, the others as inactive; nt = no result given; [ ] = another dose, or the depositor's remark. A selection: hits, their analogues and other compounds. The true share with any hit is near 27%.

SMILES | CYP2C19 activ | CYP2C9 inh | Rev-RRE block | Cav3 T inh | CYP2C19 inhib | CYP2C9 act
O=C(COc1ccc(Cl)cc1)N1CCCC1 | nt | nt | 3.4 | 0.835 | nt | nt
COC(=O)c1ccc(S(=O)(=O)NCCSc2nnc3c4ccccc4n(C)c3n2)cc1 | 0.3 | 94.6* | nt | 0.66 | 67.6* | 0.1
Cc1ccc2cc(CN(Cc3nnnn3C3CCCCC3)CC3CCCO3)c(=O)[nH]c2c1 (configuration not stated) | 0.2 | 48.9 | 1.7 | -2.64* | 81.3* | 0.5
CC(OC(=O)CNC(=O)C12CC3CC(CC(C3)C1)C2)C(=O)Nc1ncc(Cl)cc1Cl (configuration not stated) | 0.5 | 38.6 | 5.4 | -0.0433 | 54.0* | 0.6
CCOC(=O)c1c(C(C)(C)C)oc2ccc(OCC#N)cc12 | 0.8 | 57.1* | 10.7 | -0.465 | 20.1 | 0.4
CCOc1cc(S(=O)(=O)N(CC)CC)c(OCC)cc1-n1cnnn1 | 0.9 | 30.4 | 1.5 | -1.77 | 11.2 | 0.7
O=C(NCC1(c2ccccc2)CCCC1)C1(c2ccccc2)CCCC1 | nt | nt | 6.3 | -6.57* | nt | nt
O=Cc1ccc(N2CCCCCC2)cc1 | 0.1 | 30.1 | 6.8 | nt | 88.8* | 0.7
O=C(CSc1cccc2cccc(Cl)c12)OCC(=O)N1CCN(C(=O)c2ccco2)CC1 | 0.9 | -43.6 | 7.8 | nt | 9.0 | 1.4
CCOC(=O)c1cccc(NC(=O)CCS(=O)(=O)c2cccs2)c1 | 0.3 | 88.7* | nt | nt | 72.4* | 0.1
COc1ccc(NC(=O)C2C3C=CC(C3)C2C(=O)NCc2ccco2)cc1 (configuration not stated) | 0.3 | 36.8 | 0.7 | 0.567 | 66.9* | 0.6
CCOC(=O)N1CCN(C(=O)c2ccc3c(=O)n(Cc4ccc(OC)cc4)c(=S)[nH]c3c2)CC1 | nt | nt | 1.8 | -4.1* | nt | nt
COCCn1c(SCC(=O)Nc2sccc2C(N)=O)nc2cc(Cl)ccc2c1=O | 0.5 | 60.5* | 17.8 | nt | 45.3 | 0.4
COc1ccccc1OCC(=O)NCCNC(=O)COc1ccccc1OC | 0.9 | -14.7 | 0.1 | 0.199 | 7.5 | 1.1
CCCCNc1ccccc1C(=O)OCC(=O)Nc1ccc(S(N)(=O)=O)cc1 | 0.8 | 85.5* | 8.4 | 0.0754 | 22.9 | 0.1
Cc1nnc(NC(=O)Cn2cnc3c2c(=O)n(C)c(=O)n3C)s1 | nt | nt | 2.2 | 0.322 | nt | nt
O=C(CSCc1ccccc1)Nc1ccc2c(c1)OCO2 | nt | nt | 0.6 | -1.21 | nt | nt
CCOC(=O)/C=C1\SCC(=O)N1Cc1nnc(-c2ccccc2Br)o1 | 0.2 | 72.1* | 16.8 | -0.59 | 75.5* | 0.3
COc1ccccc1N(C(=O)CNC(=O)c1ccco1)C(C(=O)NC1CCCC1)c1ccncc1 (configuration not stated) | nt | nt | 0.7 | 0.536 | nt | nt
CCOc1ccc2nc(Cl)c(/C=C/C(=O)c3ccco3)cc2c1 | 0.7 | 53.1* | 3.9 | 0.00576 | 33.3 | 0.5
O=C(Nc1ccccc1C(=O)O)c1cncc(Br)c1 | 1.1 | 60.3* | 11.8 | -0.136 | -13.4 | 0.4
COc1ccccc1CNC(=O)c1cnn2c(C(F)F)cc(C)nc12 | 0.4 | -120.1 | 8.1 | 1.23 | 61.1* | 2.2*
CCc1nc(-c2ccccc2O)n(-c2ccccc2)n1 | 0.3 | 18.5 | -0.1 | 0.0394 | 74.5* | 0.8
Cc1cc2ccccc2c(=O)n1CC(=O)Nc1ccc2c(c1)OCCO2 | 0.4 | 62.9* | 6.2 | 0.0234 | 55.7* | 0.4
O=C(C[n+]1ccc(C(=O)N/N=C/c2ccc(Br)cc2)cc1)c1ccccc1 | 0.3 | 33.8 | 10.9 | -0.0769 | 74.0* | 0.7
SMILES | CYP2C19 activ | CYP2C9 inh | Rev-RRE block | Cav3 T inh | CYP2C19 inhib | CYP2C9 act
C=CCSc1nnc(-c2cc3c(-c4ccccc4)nn(C)c3s2)n1C | 0.5 | 33.1 | 4.7 | nt | 54.8* | 0.7
Cc1cc(C)nc(SCC(=O)c2ccc(O)cc2O)n1 | 0.6 | -33.3 | 2.7 | 0.0153 | 43.9 | 1.3
COc1ccc2c(c1)C(=NN)c1cc(OC)ccc1-2 | 0.6 | 61.8* | 4.0 | 0.332 | 38.3 | 0.4
O=C(COC(=O)Cc1ccc2c(c1)OCCO2)Nc1ccc(S(=O)(=O)N2CCCC2)cc1 | 1.2 | 24.7 | 15.1 | -0.591 | -17.3 | 0.8
N#Cc1c(NC(=O)CN2CCCCC2)sc2c1CCC2 | 0.7 | 23.7 | 8.2 | 0.392 | 32.9 | 0.8
CC(Oc1ccc(Cl)cc1Cl)C(=O)Nc1cccnc1 (configuration not stated) | nt | nt | 0.3 | 1.95 | nt | nt
COc1cccc(Nc2nc(-c3sc(NC(=O)c4ccccc4)nc3C)cs2)c1 | 0.8 | 58.6* | -1.1 | 0.0122 | 23.3 | 0.4
COC(=O)c1ccc2c(c1)nc(C)n2CCO | 1.1 | -11.0 | 1.0 | -0.213 | -8.9 | 1.1
CC(=O)c1cc(F)c(N2CCOCC2)cc1C | 1.1 | 0.0 | 3.0 | 1.81 | -7.3 | 1
O=C(CSc1cn(CCNC(=O)c2cccs2)c2ccccc12)NC1CCCC1 | 0.3 | 82.4* | -1.2 | -0.29 | 68.6* | 0.2
COc1ccc(C)cc1NC(=O)CSc1nnc(-c2ccccn2)n1Cc1ccco1 | 0.6 | 40.8 | 9.1 | -0.473 | 45.0 | 0.6
N#CC1=C(N)Oc2n[nH]c(-c3ccccc3)c2C1c1cccnc1 (configuration not stated) | 0.6 | 23.0 | 1.9 | 1.23 | 37.8 | 0.8
O=C(COC(=O)C1CC1)NCc1ccccc1Cl | 0.3 | 18.2 | 11.9 | -0.405 | 69.5* | 0.8
CCOC(=O)CC1=C(C(=O)OCC)C(c2ccncc2)C(C#N)=C(N)O1 (configuration not stated) | 0.2 | 59.2* | 3.7 | 0.937 | 78.9* | 0.4
FC(F)(F)c1cc(-c2ccco2)nc(-n2nnc3ccccc32)n1 | 1.1 | 8.2 | nt | -0.171 | -12.4 | 0.9
Cc1ccc(CSc2nnc(-c3ccc4c(c3)OCO4)o2)cc1 | 0.9 | 15.4 | 10.9 | -0.0384 | 12.7 | 0.8
Cn1c(C(=O)N2CCCC(C(=O)N3CCN(C(=O)c4ccco4)CC3)C2)cc2sccc21 (configuration not stated) | 0.9 | 24.9 | 0.5 | 1.7 | 9.6 | 0.8
O=C(COC(=O)c1cc[n+]([O-])cc1)NCC12CC3CC(CC(C3)C1)C2 | 1 | -11.5 | 11.0 | 0.0211 | -3.5 | 1.1
CN1C(=O)c2ccc(C(=O)NC3CCCCC3)cc2C1=O | 0.9 | 11.6 | 3.4 | 0.725 | 10.1 | 0.9
Cc1ccccc1CSc1nc2c(c(=O)[nH]1)CCCC2 | 0.9 | 60.0* | 4.2 | nt | 6.8 | 0.4
Cc1ccc(C(=O)Nc2ccon2)cc1S(=O)(=O)N1CCCC1 | 0.4 | 4.2 | 3.2 | 0.137 | 58.4* | 1
CCn1c(C(O)c2ccc3c(c2)OCO3)nc2ccccc21 (configuration not stated) | 0 | 46.5 | 2.8 | 0.714 | 97.9* | 0.5
CC(C)CC(=O)n1sc(NC(=O)c2ccccc2)nc1=O | 1.2 | 33.5 | 0.9 | -0.835 | -16.3 | 0.7
COC(=O)C1=C(C(=O)OC)[C@@H]2N(Cc3ccccc3)c3ccccc3[C@@]23C[C@@H](C(=O)OC)N(C(=O)COCc2ccccc2)C3=N1 | nt | nt | nt | -0.828 | nt | nt
O=S(=O)(c1ccccc1)N(Cc1nc(-c2ccccc2)no1)C1CCCCC1 | 0.5 | 92.6* | 23.1 | -3.56 | 50.5* | 0.1
